# According to PubChem BioAssay AID651830 (Vanderbilt Specialized Chemistry Center, 2012):
# Active and inactive are the calls of the source.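 The calls were made as follows: active = inhibition above 50% in the panel binding assay; inactive = inhibition of 50% or less.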
# Assay: radioligand displacement at receptors, transporters, channels – biochemical, Eurofins PanLabs, radioligand binding, selectivity assay for mGlu3 NAM project, profiling panel (AID 651830)
# Conditions: at 10 µM, stronger effect = higher value
# In short: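 Also added: radioligand selective for each panel target / Read-out basis: % inhibition of radioligand binding / Signal: radioligand displacement measurement in binding assay / Controls: reference standards included in every assay run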
smiles,measurement,setting,value
COc1ccc(C#Cc2ccc(C(=O)N3CCC[C@@H](O)C3)c(F)c2)cc1,inhibition,,74% (active)
same,inhibition,measured here: 5-HT1A binding,71%
same,inhibition,measured here: 5-HT2B binding,-12%
same,inhibition,measured here: N-type calcium channel binding,22%
same,inhibition,measured here: P2X binding,31%
same,inhibition,measured here: adenosine A3 binding,45%
same,inhibition,measured here: alpha1D adrenergic binding,20%
same,inhibition,measured here: dopamine D3 binding,24%
same,inhibition,measured here: hERG binding,28%
same,inhibition,measured here: kainate receptor binding,19%
same,inhibition,measured here: norepinephrine transporter binding,25%
same,inhibition,measured here: serotonin transporter binding,-1%
same,inhibition,measured here: sigma1 binding,33%
